Experimental findings from ChEMBL document CHEMBL1139254, “Synthesis and in vitro activities of a new antiviral duplex drug linking Zidovudine (AZT) and Foscarnet (PFA) via an octadecylglycerol residue” (Bioorg Med Chem, 2009) are described below.

Series [1] deals with Human immunodeficiency virus 1. Nature of the series: Antiviral activity against HIV1 infected in human CEM-SS cells assessed as inhibition of virus-induced cytopathic effect by plaque reduction assay. To be noted: Human immunodeficiency virus 1, CEM-SS. The class given is functional, organism-based. In outline: (§1)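 Run at the National Cancer Institute (USA). The assay rests on HIV killing T4 lymphocytes. EC50 is the concentration protecting against virus cytopathic effect, and IC50 is 50% inhibition of cell growth. The therapeutic index is TI50 = IC50/EC50.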

For the next series, the system named is CEM-SS. The series can be described thus: Growth inhibition of human CEM-SS cells. Type of series: cell-based. A digest of the protocol:
as §1

Series [2] is described as follows: Therapeutic index, IC50 for human CEM-SS cells to EC50 for HIV1. Particulars: read-out: Ratio IC50/EC50. The class given is cell-based. A digest of the protocol:
as §1

Series [3] has as its system Human alphaherpesvirus 1. Nature of the series: Antiviral activity against acyclovir-sensitive HSV1 KOS isolate replication in african green monkey Vero cells by plaque reduction assay. Type of series: functional, organism-based. To be noted: Human alphaherpesvirus 1, Vero. A digest of the protocol: (§2)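 HSV-1 was grown and assayed by plaque reduction in Vero cell monolayers in MEM with 10% FCS. Drug was diluted in MEM–10% FCS from a 100 mM PBS stock, and IC50 was read from the plaque counts. KOS-M was derived from KOS by 3 weeks of passage in 13 μM ACV.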
On the technique in general: In a plaque reduction assay, fewer plaques than in the control indicate reduced infectivity or spread.

In series [4] the test system is Human alphaherpesvirus 1. The series can be described thus: Antiviral activity against acyclovir-resistant HSV1 KOS-M isolate replication in african green monkey Vero cells by plaque reduction assay. The class given is functional, organism-based. Particulars: Human alphaherpesvirus 1, Vero. In outline:
as §2

Series [5] concerns Human alphaherpesvirus 1. Nature of the series: Antiviral activity against acyclovir-sensitive HSV1 K161 isolate replication in african green monkey Vero cells by plaque reduction assay. The class given is functional, organism-based. Particulars: Human alphaherpesvirus 1, Vero. In outline:
as §2

The test system of series [6] is Human alphaherpesvirus 1. Nature of the series: Antiviral activity against acyclovir-resistant HSV1 K143 isolate replication in african green monkey Vero cells by plaque reduction assay. To be noted: Human alphaherpesvirus 1, Vero. The class given is functional, organism-based. A digest of the protocol:
as §2

The test system of series [7] is Human alphaherpesvirus 1. The series can be described thus: Antiviral activity against acyclovir-sensitive HSV1 L177 isolate replication in african green monkey Vero cells by plaque reduction assay. The class given is functional, organism-based. Particulars: Human alphaherpesvirus 1, Vero. In outline: as §2
Series [8] deals with Human alphaherpesvirus 1. The series can be described thus: Antiviral activity against acyclovir-resistant HSV1 L182 isolate replication in african green monkey Vero cells by plaque reduction assay. The class given is functional, organism-based. Particulars: Human alphaherpesvirus 1, Vero. In outline:
as §2

For series [9], the system named is Human betaherpesvirus 5. Nature of the series: Antiviral activity against ganciclovir-sensitive HCMV1 isolate replication in HFF cells by plaque reduction assay. The class given is functional, organism-based. To be noted: Human betaherpesvirus 5, HFF. In outline:
(§3)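 Plaque reduction run as a modified, simplified micro-culture, cell-associated immediate-early assay on human foreskin fibroblast monolayers (passage 15–30) in MEM with 10% FCS. Drug was diluted in MEM–10% FCS from a 100 mM PBS stock. IC50 came from Probit analysis. Strain HCMV-3res carries the UL97 C603W mutation. U405 is a clinical isolate from a pediatric stem cell transplant recipient.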

The subject of series [10] is Human betaherpesvirus 5. The series can be described thus: Antiviral activity against ganciclovir-resistant HCMV3 isolate replication in HFF cells by plaque reduction assay. To be noted: Human betaherpesvirus 5, HFF. Type of series: functional, organism-based. A digest of the protocol: as §3
Series [11] has as its system Human betaherpesvirus 5. Nature of the series: Antiviral activity against ganciclovir-resistant HCMV U405 isolate replication in HFF cells by plaque reduction assay. The class given is functional, organism-based. Particulars: Human betaherpesvirus 5, HFF. In outline:
as §3

For the compound `CCCCCCCCCCCCCCCCCCOC[C@H](COP(=O)(O)C(=O)O)OP(=O)(O)OC[C@H]1O[C@@H](n2cc(C)c(=O)[nH]c2=O)C[C@@H]1N=[N+]=[N-]`, in [1], the EC50 (usually the concentration giving half of the maximal effect) amounted to 0.17 µM. For the same compound, the IC50 – broadly, the midpoint of a concentration-inhibition curve – in the series on CEM-SS was 92.7 µM; in the series with Human alphaherpesvirus 1 [3], 4.02 µM; with Human alphaherpesvirus 1 [4], 3.39 µM; in the series on Human alphaherpesvirus 1 [5] it was 2.27 µM; with Human alphaherpesvirus 1 [6] it was 4.59 µM; in the series on Human alphaherpesvirus 1 [7], 1.92 µM. The IC50 came out at 1.87 µM in the series on Human alphaherpesvirus 1 [8], 2.78 µM in the series on Human betaherpesvirus 5 [9], 1.18 µM with Human betaherpesvirus 5 [10] and 4.29 µM in the series on Human betaherpesvirus 5 [11]. Also, the selectivity ratio in series [2] is 454.

Take `Nc1nc2c(ncn2COCCO)c(=O)[nH]1` [ACYCLOVIR]: the IC50 in the series on Human alphaherpesvirus 1 [3] was found to be 3.04 µM; with Human alphaherpesvirus 1 [4], 31.2 µM; with Human alphaherpesvirus 1 [5] it was 0.58 µM; in the series with Human alphaherpesvirus 1 [6], 75.1 µM; in the series on Human alphaherpesvirus 1 [7], 0.32 µM; in the series on Human alphaherpesvirus 1 [8], 9.51 µM.

Regarding `O=C(O)P(=O)(O)O` [FOSCARNET], the IC50 was 125 µM in the series with Human alphaherpesvirus 1 [3]; 112 µM in the series with Human alphaherpesvirus 1 [4]; 64 µM in the series with Human alphaherpesvirus 1 [7]; 46 µM in the series with Human alphaherpesvirus 1 [8]; 67.5 µM with Human betaherpesvirus 5 [10]; 400 µM in the series with Human betaherpesvirus 5 [11].

With `Nc1nc2c(ncn2COC(CO)CO)c(=O)[nH]1` [GANCICLOVIR], the figures for the IC50 with Human betaherpesvirus 5 [9] and in the series on Human betaherpesvirus 5 [10] were 3.22 µM and 16.4 µM, respectively.
